TRPC4 PAM: allosteric potentiators of mouse TRPC4 channel; HEK293 TRPC4beta/mu-opioid, DAMGO EC20, Fluo-4 Ca2+ flux; active compounds read high; B-score at 10 µM; hit rate 0.42% among 310,000;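 active means B-score of calcium response area above 5 SD of library B-scores, with initial fluorescence ratio within 5 SD of library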
Target sequence (Q9QUQ5 whole entry, looked up): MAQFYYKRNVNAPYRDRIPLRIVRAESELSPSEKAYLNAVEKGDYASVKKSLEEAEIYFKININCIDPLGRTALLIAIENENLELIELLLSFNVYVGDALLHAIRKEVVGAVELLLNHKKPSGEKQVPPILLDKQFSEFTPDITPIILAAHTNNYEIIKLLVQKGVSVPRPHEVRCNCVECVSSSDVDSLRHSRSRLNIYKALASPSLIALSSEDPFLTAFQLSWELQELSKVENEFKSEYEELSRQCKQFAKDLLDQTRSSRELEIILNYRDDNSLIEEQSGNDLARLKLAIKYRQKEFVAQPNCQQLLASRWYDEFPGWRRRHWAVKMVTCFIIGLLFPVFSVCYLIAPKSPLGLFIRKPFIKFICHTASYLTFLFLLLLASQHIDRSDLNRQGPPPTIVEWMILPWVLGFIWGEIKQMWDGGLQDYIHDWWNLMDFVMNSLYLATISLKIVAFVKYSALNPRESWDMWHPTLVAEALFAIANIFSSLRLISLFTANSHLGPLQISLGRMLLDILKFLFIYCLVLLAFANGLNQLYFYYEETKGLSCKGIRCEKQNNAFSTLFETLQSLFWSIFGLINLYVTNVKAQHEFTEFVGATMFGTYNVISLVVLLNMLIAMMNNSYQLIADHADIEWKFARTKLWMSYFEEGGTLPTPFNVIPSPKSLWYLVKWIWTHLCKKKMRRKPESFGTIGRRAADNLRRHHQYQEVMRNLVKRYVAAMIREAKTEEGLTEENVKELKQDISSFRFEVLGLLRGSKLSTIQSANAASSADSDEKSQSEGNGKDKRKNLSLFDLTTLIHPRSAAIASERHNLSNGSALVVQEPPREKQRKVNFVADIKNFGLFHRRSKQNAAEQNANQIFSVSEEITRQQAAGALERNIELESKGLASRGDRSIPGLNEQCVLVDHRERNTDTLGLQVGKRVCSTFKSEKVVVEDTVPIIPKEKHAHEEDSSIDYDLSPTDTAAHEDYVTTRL
TRPC4 block: TRPC4 (mouse) channel inhibition; Q9QUQ5; HEK293 TRPC4beta/mu-opioid, DAMGO-evoked Fluo4 calcium flux; active compounds read low; B-score at 10 µM; hit rate 0.39% among 300,000; AID 2247;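 active means B-score over 3 SD under the library average, no early fluorescence shift, positive overall ratio signal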
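test system = HEK293 cells with stable TRPC4beta plus mu-opioid receptor expression | detection = Fluo4 Ca2+ flux fluorescence | read-out = integrated fluorescence ratio relative to baseline, converted to per-well B score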
TRPC6 act: mouse TRPC6 channel activation | Q61143 | AID 2550 | hit rate 0.13% among 310,000 | HEK293-TRPC6 membrane potential dye fluorescence; active compounds read high | B-score at 10 µM;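 active means B-score of the integrated fluorescence ratio above library mean plus 3 SD, and starting fluorescence ratio within library mean plus 5 SD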;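 further: higher score means more depolarization so channel activation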
TRPC6 inh: blocks the mouse TRPC6 cation channel; hit rate 1.1% among 310,000; Q61143; AID 2553; HEK293-TRPC6, membrane potential dye, ACh-evoked depolarization; active compounds read low; B-score at 10 µM;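 active means B-score under library mean minus 3 SD, initial fluorescence not abnormally high, positive integrated signal ratio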;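 further: B-score derived from integrated fluorescence ratio over the kinetic read; more negative B-score means stronger inhibition of depolarization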
TRPC4 act: TRPC4 (mouse) channel activation | hit rate 0.49% among 310,000 | AID 2237 | B-score at 10 µM | HEK293 TRPC4beta/mu-opioid, Fluo4 calcium fluorescence; active compounds read high;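 active means B-score above 5 SD of library B-scores, and initial fluorescence ratio not above library mean plus 5 SD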;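 further: positive B-score marks a calcium rise read as TRPC4 activation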
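System: HEK293 cells stably co-expressing mouse TRPC4beta and mu-opioid receptor; Schedule: Fluo4 dye loading 45 min at room temperature, 110 s recording; Detection: Fluo4 fluorescence, kinetic; Evaluation: B-scored integrated calcium fluorescence ratio; Controls: buffer (low) and maximal DAMGO (high).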
TRPC4 sel inh 2: second check of whether TRPC6 inhibitors also affect mouse TRPC4; shares compounds with TRPC6 inh; HEK293 TRPC4/MOR, membrane potential dye fluorescence; channel activated by saturating DAMGO dose; inhibition, % at 10 µM; hit rate 42% among 920;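 active means compounds whose fluorescence signal differed from control wells by over 3 SD, either direction, in both duplicate plates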
TRPC4 spec: selectivity of TRPC6 inhibitors: effect on mouse TRPC4. shares compounds with TRPC6 inh. HEK293 TRPC4/mu-opioid, membrane potential fluorescence. activity change, negative = inhibition, % at 10 µM. hit rate 61% among 920;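 active means rise or fall in signal beyond 3 SD of buffer-only wells in both replicate plates, either sign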;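 further: integrated kinetic ratio of fluorescence range over baseline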
HEK293 MPD ctr 2-1: second counter-screen for TRPC6 inhibitors: parental HEK293 cells | shares compounds with TRPC6 inh | hit rate 31% among 920 | parental HEK293 membrane potential dye fluorescence; maximal acetylcholine challenge after compound addition | signal change vs control, % at 10 µM;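 active means membrane potential signal moving either way by over 3 SD of the maximum-effect control, in both duplicate plates, meaning non-specific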
HEK293 MPD ctr-1: parental HEK293 nonspecific activity of TRPC6 inhibitors. membrane potential signal change, % at 10 µM. shares compounds with TRPC6 inh. hit rate 60% among 920. parental HEK293 membrane potential dye fluorescence;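 active means membrane potential signal shifting up or down by more than 3 SD of buffer-only wells, on both duplicate plates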
HEK293 MPD ctr-2: parental HEK293 nonspecific activity of TRPC6 modulators. AID 488924. membrane potential dye fluorescence. shares compounds with TRPC6 inh. membrane potential signal change, % at 10 µM. hit rate 51% among 2,400;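 active means membrane potential signal moves up or down beyond 5 SD from buffer-only wells, on both duplicate plates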
HEK293 MPD ctr 2-2: second counter-screen for TRPC6 modulators: effect in parental HEK293 cells. shares compounds with TRPC6 inh. AID 488926. inhibition, % at 10 µM. hit rate 14% among 2,400. membrane potential dye fluorescence; after compound, maximal acetylcholine stimulation;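 active means membrane potential signal drops by more than 5 SD from the mean control signal, in both duplicate plates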
TRPC4/MOR mod: selectivity of TRPC6 modulators against mouse TRPC4; shares compounds with TRPC6 inh; HEK293 TRPC4/mu-opioid, membrane potential fluorescence; percent change from control (negative = decrease, positive = increase), % at 10 µM; hit rate 69% among 2,400; AID 488927;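 active means membrane potential signal moved up or down beyond 5 SD of buffer control wells, in both duplicate plates, actives on both sides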
TRPC4/MOR inh 2: second check of whether TRPC6 modulators also affect mouse TRPC4; shares compounds with TRPC6 inh; HEK293 TRPC4/mu-opioid, membrane potential dye fluorescence; stimulated with maximal-effect DAMGO; inhibition, % at 10 µM; hit rate 55% among 2,400; AID 488928;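 active means drop in membrane potential signal beyond 5 SD of the control wells in both duplicate plates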;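 further: TRPC4 counter screen for TRPC6 hits run under conditions tuned for TRPC6 not TRPC4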
TRPC6 block conf: confirmation of mouse TRPC6 inhibitors | shares compounds with TRPC6 inh | inhibition, % at 10 µM | AID 488960 | hit rate 43% among 3,300 | HEK293-TRPC6, membrane potential dye, ACh-evoked depolarization;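 active means fluorescence ratio falls more than 5 SD below the full-stimulation control mean, in both duplicate runs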;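 further: integrated fluorescence ratio of peak minus minimum over baseline after agonist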
TRPC6 act confirm: confirmation of mouse TRPC6 activators | shares compounds with TRPC6 inh | HEK293-TRPC6 membrane potential dye fluorescence, FDSS | activation, % at 10 µM | hit rate 11% among 2,800 | AID 488961;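 active means ratio signal rise beyond 5 SD above unstimulated control wells' mean, seen in both duplicate runs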
Of the large screens only hits and unclear results are named; the others gave an inactive call (follow-up assays come after a bar, where shown). Hits are enriched below; roughly 2.3% of the tested compounds scored in any of these assays.

COc1cc(C(=O)N/C(=C\c2cn(S(=O)(=O)N(C)C)c3ccccc23)C(=O)N2CCCC2)cc(OC)c1OC	none
O=C(N/N=C/c1ccc([N+](=O)[O-])s1)c1ccccc1	TRPC6 inh -6.03 | HEK293 MPD ctr-2 inactive | HEK293 MPD ctr 2-2 inactive | TRPC4/MOR mod inactive | TRPC4/MOR inh 2 inactive | TRPC6 block conf inactive | TRPC6 act confirm inactive
CCC(C)(C)n1nnnc1C(c1cc2cc3c(cc2[nH]c1=O)OCO3)N1CCCCC1 (stereo not drawn)	TRPC6 inh -5.89 | HEK293 MPD ctr-2 inactive | HEK293 MPD ctr 2-2 inactive | TRPC4/MOR mod inactive | TRPC4/MOR inh 2 inactive | TRPC6 block conf inactive
Cc1ccc(CCNC(=O)CSCc2ccc(F)cc2)cc1	none
CCOC(=O)N1CCN(C(=O)c2ccc(SC)cc2OC)CC1	none
Cc1ccccc1NC(=O)c1c2c(nc3ccccc13)CCC2	none
COc1ccc(OC)c(NC(=O)c2ccc(NC3=NC4CS(=O)(=O)CC4S3)cc2)c1 (stereo not drawn)	none
NC(N)=Nc1nc2ccccc2o1	none
O=C(CN1CCN(c2ccccn2)CC1)N1c2ccccc2Sc2ccc(C(F)(F)F)cc21	none
Cc1c(OC(C)C(=O)N2C[C@H]3C[C@@H](C2)c2cccc(=O)n2C3)ccc2c3c(c(=O)oc12)CCC3 (stereo partly drawn)	TRPC6 inh -5 | HEK293 MPD ctr-2 96% | HEK293 MPD ctr 2-2 inactive | TRPC4/MOR mod 12% | TRPC4/MOR inh 2 inactive | TRPC6 block conf inactive
N=c1c(C(=O)NCc2ccco2)cc2c(=O)n3ccccc3nc2n1CCc1ccccc1	TRPC6 inh -5.81 | HEK293 MPD ctr-2 -80.5% | HEK293 MPD ctr 2-2 inactive | TRPC4/MOR mod -29.5% | TRPC4/MOR inh 2 52.0% | TRPC6 block conf 45.5% | TRPC6 act confirm inactive
NC1=NC(=O)/C(=C/c2cn(Cc3ccccc3)c3ccccc23)S1	none
Cc1cc(C)c2nc(N(CCN(C)C)C(=O)c3ccc(S(=O)(=O)N(C)CC4CCCO4)cc3)sc2c1 (stereo not drawn)	none
CC1CCCN(C(=O)COC(=O)c2cc(-c3cccs3)nn2-c2ccccc2)C1 (stereo not drawn)	TRPC6 inh -6.5 | HEK293 MPD ctr-2 113% | HEK293 MPD ctr 2-2 inactive | TRPC4/MOR mod 18% | TRPC4/MOR inh 2 inactive | TRPC6 block conf 50%
CC1CCN(S(=O)(=O)c2ccc3c(ccn3CCC(=O)N3CCCCC3)c2)CC1	TRPC6 inh -6.18 | HEK293 MPD ctr-2 inactive | HEK293 MPD ctr 2-2 inactive | TRPC4/MOR mod 9.5% | TRPC4/MOR inh 2 inactive | TRPC6 block conf 78.5%
COc1ccc(Nc2nc(N3CCCCC3)c3ccccc3n2)cc1	TRPC6 inh -7.49 | TRPC4 sel inh 2 inactive | TRPC4 spec inactive | HEK293 MPD ctr 2-1 inactive | HEK293 MPD ctr-1 inactive | TRPC6 block conf inactive | TRPC6 act confirm inactive
CC(C)N(c1ccccc1)c1ccc(NC(=S)NCCN(C)C)cc1	TRPC6 inh -6.6 | HEK293 MPD ctr-2 inactive | HEK293 MPD ctr 2-2 inactive | TRPC4/MOR mod inactive | TRPC4/MOR inh 2 40% | TRPC6 block conf 46% | TRPC6 act confirm inactive
O=C(COc1ccccc1)NCCSc1ccccc1	TRPC6 inh -5.8 | HEK293 MPD ctr-2 inactive | HEK293 MPD ctr 2-2 inactive | TRPC4/MOR mod 8.5% | TRPC4/MOR inh 2 inactive | TRPC6 block conf inactive
CCc1nc(Nc2ccncc2)c2oc3ccccc3c2n1	TRPC6 inh -5.7 | HEK293 MPD ctr-2 inactive | HEK293 MPD ctr 2-2 76% | TRPC4/MOR mod -8.0% | TRPC4/MOR inh 2 inactive | TRPC6 block conf inactive | TRPC6 act confirm inactive
CC(C)(c1ccccc1)c1ccc(OCCCN2CCNCC2)cc1	TRPC6 inh -6.8 | TRPC4 sel inh 2 34% | TRPC4 spec inactive | HEK293 MPD ctr 2-1 inactive | HEK293 MPD ctr-1 2.3% | TRPC6 block conf inactive | TRPC6 act confirm inactive
CCOC(=O)c1c(NC(=O)c2c(C(=O)O)cccc2[N+](=O)[O-])sc2c1CCCC2	TRPC6 act 30 | HEK293 MPD ctr-2 194% | HEK293 MPD ctr 2-2 inactive | TRPC4/MOR mod 31% | TRPC4/MOR inh 2 inactive | TRPC6 block conf inactive | TRPC6 act confirm 116%
Oc1sc(C=Nc2ccccc2)c2ccccc12	TRPC6 act 12.9 | HEK293 MPD ctr-2 322.5% | HEK293 MPD ctr 2-2 inactive | TRPC4/MOR mod 139.0% | TRPC4/MOR inh 2 45.5% | TRPC6 block conf inactive | TRPC6 act confirm inactive
CCOC(=O)C1CCN(c2cc(C)nc3ccc(OC)cc23)CC1	TRPC6 inh -8.9 | HEK293 MPD ctr-2 -236% | HEK293 MPD ctr 2-2 85% | TRPC4/MOR mod -36% | TRPC4/MOR inh 2 70% | TRPC6 block conf 86% | TRPC6 act confirm inactive
O=c1c2cc(Cl)ccc2nc(-c2ccccc2)n1O	none
CCOc1ccc(/C=C(\C#N)C(=O)NC2CC2)c(OCC)c1	none
Cc1cc(-n2cccn2)ccc1CN1CCN(C2CCCC2)C(CCO)C1 (stereo not drawn)	TRPC6 inh -9.7 | TRPC4 sel inh 2 inactive | TRPC4 spec 8.4% | HEK293 MPD ctr 2-1 20% | HEK293 MPD ctr-1 9.2% | TRPC6 block conf 63%
Cc1ccc(OCCCCCCN2CCNCC2)cc1	TRPC6 inh -6.7 | TRPC4 sel inh 2 48% | TRPC4 spec 0.1% | HEK293 MPD ctr 2-1 inactive | HEK293 MPD ctr-1 7.4% | TRPC6 block conf inactive | TRPC6 act confirm inactive
COCCN1CC(O)=C(c2nc3ccccc3c(=O)[nH]2)C1=N	none

Screening data (PubChem BioAssay)
